The values that follow come from ChEMBL document CHEMBL1250448, “Inhibitor hijacking of Akt activation” (Nat Chem Biol, 2009).

The source made the active and inactive calls. The rule behind the calls is not given here.

The inhibition is the change of the read-out against control, counted positive when it falls.

In assay [1] the target is Protein kinase C eta type (Homo sapiens) (UniProt P24723). As to the kind of experiment: Inhibition of PRKCH at 1 uM in presence of 10 uM ATP by Select Screen kinase assay relative to untreated control.
Assay [2] concerns the target Tyrosine-protein kinase ABL1 (Homo sapiens) (UniProt P00519). Nature of the assay: Inhibition of ABL1 at 1 uM in presence of 10 uM ATP by Select Screen kinase assay relative to untreated control. Summed up: (§1)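 Single-point screen at 1 μM against a panel of 220 purified kinases, run by Invitrogen staff as a SelectScreen profiling service. Read-out is percent inhibition of kinase activity.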

In assay [3] the test system is Tyrosine-protein kinase ABL1 (Homo sapiens), P00519 [E255K]. As to the kind of experiment: Inhibition of ABL1 E255K mutant at 1 uM in presence of 10 uM ATP by Select Screen kinase assay relative to untreated control. Summed up: as §1
The test system of assay [4] is Tyrosine-protein kinase ABL1 (Homo sapiens), P00519 [G250E]. Nature of the assay: Inhibition of ABL1 G250E mutant at 1 uM in presence of 10 uM ATP by Select Screen kinase assay relative to untreated control. In outline: as §1
Assay [5] addresses RAC-beta serine/threonine-protein kinase (Homo sapiens) (UniProt P31751). Nature of the assay: Inhibition of AKT2 at 1 uM in presence of 10 uM ATP by Select Screen kinase assay relative to untreated control. Summed up:
as §1

The target in assay [6] is Serine/threonine-protein kinase BRSK1 (Homo sapiens) (UniProt Q8TDC3). Nature of the assay: Inhibition of BRSK1 at 1 uM in presence of 10 uM ATP by Select Screen kinase assay relative to untreated control. In outline: as §1
In assay [7] the target is Tyrosine-protein kinase BTK (Homo sapiens) (UniProt Q06187). As to the kind of experiment: Inhibition of BTK at 1 uM in presence of 10 uM ATP by Select Screen kinase assay relative to untreated control. Summed up:
as §1

In assay [8] the target is Ribosomal protein S6 kinase alpha-1 (Homo sapiens) (UniProt Q15418). Nature of the assay: Inhibition of RPS6KA1 at 1 uM in presence of 100 uM ATP by Select Screen kinase assay relative to untreated control.
Assay [9] deals with Serine/threonine-protein kinase Sgk1 (Homo sapiens) (UniProt O00141). As to the kind of experiment: Inhibition of SGK at 1 uM in presence of 10 uM ATP by Select Screen kinase assay relative to untreated control.
The target in assay [10] is Serine/threonine-protein kinase 3 (Homo sapiens) (UniProt Q13188). As to the kind of experiment: Inhibition of STK3 at 1 uM in presence of 10 uM ATP by Select Screen kinase assay relative to untreated control.
The target in assay [11] is Dual specificity protein kinase CLK1 (Homo sapiens) (UniProt P49759). Nature of the assay: Inhibition of CLK1 at 1 uM in presence of 100 uM ATP by Select Screen kinase assay relative to untreated control. Summed up:
(§2)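 Part of a 220-kinase panel of purified kinases, each tested with compound at 1 μM. Percent inhibition was measured in the Invitrogen SelectScreen profiling assay.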

In assay [12] the target is Dual specificity protein kinase CLK2 (Homo sapiens) (UniProt P49760). Nature of the assay: Inhibition of CLK2 at 1 uM in presence of 10 uM ATP by Select Screen kinase assay relative to untreated control. Summed up: as §2
Assay [13] deals with Casein kinase I isoform epsilon (Homo sapiens) (UniProt P49674). Nature of the assay: Inhibition of CSNK1E at 1 uM in presence of 10 uM ATP by Select Screen kinase assay relative to untreated control.
The target in assay [14] is Receptor-type tyrosine-protein kinase FLT3 (Homo sapiens) (UniProt P36888). Nature of the assay: Inhibition of FLT3 at 1 uM in presence of 10 uM ATP by Select Screen kinase assay relative to untreated control. In outline: (§3)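 Single-concentration profiling at 1 μM against a panel of 220 purified kinases, run as an outsourced SelectScreen kinase profiling service. Activity is expressed as percent inhibition.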

Assay [15] concerns the target Tyrosine-protein kinase JAK2 (Homo sapiens) (UniProt O60674). As to the kind of experiment: Inhibition of JAK2 JH1 JH2 domain at 1 uM in presence of 100 uM ATP by Select Screen kinase assay relative to untreated control. In outline:
as §3

For assay [16], the system named is Tyrosine-protein kinase JAK2 (Homo sapiens), O60674 [V617F]. Nature of the assay: Inhibition of JAK2 JH1 JH2 domain V617F mutant at 1 uM in presence of 10 uM ATP by Select Screen kinase assay relative to untreated control.
Assay [17] deals with Mitogen-activated protein kinase 11 (Homo sapiens) (UniProt Q15759). As to the kind of experiment: Inhibition of MAPK11 at 1 uM in presence of 100 uM ATP by Select Screen kinase assay relative to untreated control.
In assay [18] the target is Serine/threonine-protein kinase MARK1 (Homo sapiens) (UniProt Q9P0L2). Nature of the assay: Inhibition of MARK1 at 1 uM in presence of 10 uM ATP by Select Screen kinase assay relative to untreated control.
Assay [19] addresses Serine/threonine-protein kinase pim-2 (Homo sapiens) (UniProt Q9P1W9). Nature of the assay: Inhibition of PIM2 at 1 uM in presence of 10 uM ATP by Select Screen kinase assay relative to untreated control.
Assay [20] deals with Protein kinase C alpha type (Homo sapiens) (UniProt P17252). As to the kind of experiment: Inhibition of PRKCA at 1 uM in presence of 10 uM ATP by Select Screen kinase assay relative to untreated control.
The target in assay [21] is Protein kinase C delta type (Homo sapiens) (UniProt Q05655). Nature of the assay: Inhibition of PRKCD at 1 uM in presence of 10 uM ATP by Select Screen kinase assay relative to untreated control. In outline:
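Profiling panel of 220 purified kinases (SelectScreen), each compound tested at 1 μM. Read-out is percent inhibition of kinase activity.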

For assay [22], the target named is Aurora kinase B (Homo sapiens) (UniProt Q96GD4). As to the kind of experiment: Inhibition of AURKB at 1 uM in presence of 10 uM ATP by Select Screen kinase assay relative to untreated control.
The target in assay [23] is T1, RAC-alpha serine/threonine-protein kinase (Homo sapiens, UniProt P31749). Nature of the assay: Inhibition of wild type AKT1 expressed in HEK293 cells assessed as reduction of IGF1-induced GSK3-beta Ser9 phosphorylation treated 20 mins before IGF1 stimulation by immunoblotting. The assay is classed as cell-based. Summed up:
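Untransfected HEK293 cells carrying endogenous Akt were serum-starved overnight. They were treated with compound for 20 min, then stimulated with 50 ng/ml IGF-1 for 10 min. DMSO stocks were diluted 1:1000. Lysates in Tris pH 7.5/Triton buffer with phosphatase inhibitors were immunoblotted for GSK3β Ser9 and Akt Thr308/Ser473 phosphorylation, read by ECL.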
For orientation: A western blot detects proteins with antibodies after separation by electrophoresis.

Assay [24] concerns the target T1, RAC-alpha serine/threonine-protein kinase. Nature of the assay: Induction of AKT1 Ser473 phosphorylation expressed in IGF1-stimulated HEK293 cells treated 20 mins before IGF1 stimulation by immunoblotting. The assay is classed as cell-based. In outline:
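HEK293 cells (not transfected), serum-starved overnight, then given inhibitor for 20 min before 50 ng/ml IGF-1 for a further 10 min. Cells detached in ice-cold Ca/Mg-free PBS with 0.04% EDTA and lysed in Tris pH 7.5 Triton buffer with protease/phosphatase inhibitors. Lysates cleared at 14000 g, protein equalised by Bradford, and pThr308, pSer473 and GSK3β pSer9 read by immunoblot with ECL.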

T1 sequence (P31749 whole entry): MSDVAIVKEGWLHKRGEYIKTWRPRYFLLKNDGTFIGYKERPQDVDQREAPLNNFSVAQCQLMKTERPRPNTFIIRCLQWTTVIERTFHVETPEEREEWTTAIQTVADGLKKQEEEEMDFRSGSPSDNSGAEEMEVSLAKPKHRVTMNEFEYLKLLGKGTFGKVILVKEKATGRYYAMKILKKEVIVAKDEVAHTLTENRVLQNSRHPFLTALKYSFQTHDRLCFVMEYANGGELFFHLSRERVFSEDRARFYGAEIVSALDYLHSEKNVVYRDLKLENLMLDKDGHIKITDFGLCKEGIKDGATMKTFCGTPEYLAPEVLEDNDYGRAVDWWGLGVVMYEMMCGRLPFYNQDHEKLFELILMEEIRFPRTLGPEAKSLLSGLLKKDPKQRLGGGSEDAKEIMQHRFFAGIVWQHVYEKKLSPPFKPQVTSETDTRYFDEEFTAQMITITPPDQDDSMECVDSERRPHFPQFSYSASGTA
Ribosomal protein S6 kinase alpha-1 (Homo sapiens), sequence (Q15418 whole entry): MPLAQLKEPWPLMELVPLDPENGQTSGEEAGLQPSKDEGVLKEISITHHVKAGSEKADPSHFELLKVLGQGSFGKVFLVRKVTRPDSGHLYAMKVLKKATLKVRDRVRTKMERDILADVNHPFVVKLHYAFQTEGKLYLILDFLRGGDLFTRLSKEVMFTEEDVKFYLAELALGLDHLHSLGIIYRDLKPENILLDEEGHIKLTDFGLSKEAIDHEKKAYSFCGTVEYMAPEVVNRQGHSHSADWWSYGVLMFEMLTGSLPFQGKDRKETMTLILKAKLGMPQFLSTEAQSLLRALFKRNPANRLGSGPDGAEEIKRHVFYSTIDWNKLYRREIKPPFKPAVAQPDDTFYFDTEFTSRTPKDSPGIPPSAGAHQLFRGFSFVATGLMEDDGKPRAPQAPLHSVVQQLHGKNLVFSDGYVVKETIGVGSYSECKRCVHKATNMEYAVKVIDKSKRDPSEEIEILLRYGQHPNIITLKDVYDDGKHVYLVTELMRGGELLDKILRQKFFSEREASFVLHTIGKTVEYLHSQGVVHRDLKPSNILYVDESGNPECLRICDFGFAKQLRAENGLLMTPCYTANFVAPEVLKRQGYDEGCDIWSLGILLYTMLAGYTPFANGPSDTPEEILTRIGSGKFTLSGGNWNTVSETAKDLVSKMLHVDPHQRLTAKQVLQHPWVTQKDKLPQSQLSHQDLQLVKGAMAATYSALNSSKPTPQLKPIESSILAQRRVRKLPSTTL
Serine/threonine-protein kinase MARK1 (Homo sapiens), sequence (Q9P0L2 whole entry, looked up): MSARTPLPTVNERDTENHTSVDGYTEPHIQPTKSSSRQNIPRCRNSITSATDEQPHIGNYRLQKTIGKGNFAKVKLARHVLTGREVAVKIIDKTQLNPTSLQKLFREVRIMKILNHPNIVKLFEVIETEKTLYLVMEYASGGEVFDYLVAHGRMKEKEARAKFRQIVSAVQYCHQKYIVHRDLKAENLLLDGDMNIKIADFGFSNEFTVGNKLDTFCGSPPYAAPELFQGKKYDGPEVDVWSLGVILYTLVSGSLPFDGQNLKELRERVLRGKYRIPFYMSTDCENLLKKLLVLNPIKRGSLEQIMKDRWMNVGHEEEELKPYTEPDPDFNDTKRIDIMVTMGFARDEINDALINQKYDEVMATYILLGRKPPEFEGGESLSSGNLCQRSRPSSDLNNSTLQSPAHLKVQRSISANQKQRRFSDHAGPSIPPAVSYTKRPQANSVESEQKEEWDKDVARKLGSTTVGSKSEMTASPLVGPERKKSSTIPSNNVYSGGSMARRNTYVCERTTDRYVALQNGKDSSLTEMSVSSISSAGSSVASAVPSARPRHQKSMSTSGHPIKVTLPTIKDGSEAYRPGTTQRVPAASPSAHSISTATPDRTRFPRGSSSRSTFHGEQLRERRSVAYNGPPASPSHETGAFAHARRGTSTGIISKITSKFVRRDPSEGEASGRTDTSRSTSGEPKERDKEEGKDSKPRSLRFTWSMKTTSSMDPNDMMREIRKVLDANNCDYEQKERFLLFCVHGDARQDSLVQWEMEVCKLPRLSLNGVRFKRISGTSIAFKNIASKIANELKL
Tyrosine-protein kinase BTK (Homo sapiens), sequence (Q06187 whole entry): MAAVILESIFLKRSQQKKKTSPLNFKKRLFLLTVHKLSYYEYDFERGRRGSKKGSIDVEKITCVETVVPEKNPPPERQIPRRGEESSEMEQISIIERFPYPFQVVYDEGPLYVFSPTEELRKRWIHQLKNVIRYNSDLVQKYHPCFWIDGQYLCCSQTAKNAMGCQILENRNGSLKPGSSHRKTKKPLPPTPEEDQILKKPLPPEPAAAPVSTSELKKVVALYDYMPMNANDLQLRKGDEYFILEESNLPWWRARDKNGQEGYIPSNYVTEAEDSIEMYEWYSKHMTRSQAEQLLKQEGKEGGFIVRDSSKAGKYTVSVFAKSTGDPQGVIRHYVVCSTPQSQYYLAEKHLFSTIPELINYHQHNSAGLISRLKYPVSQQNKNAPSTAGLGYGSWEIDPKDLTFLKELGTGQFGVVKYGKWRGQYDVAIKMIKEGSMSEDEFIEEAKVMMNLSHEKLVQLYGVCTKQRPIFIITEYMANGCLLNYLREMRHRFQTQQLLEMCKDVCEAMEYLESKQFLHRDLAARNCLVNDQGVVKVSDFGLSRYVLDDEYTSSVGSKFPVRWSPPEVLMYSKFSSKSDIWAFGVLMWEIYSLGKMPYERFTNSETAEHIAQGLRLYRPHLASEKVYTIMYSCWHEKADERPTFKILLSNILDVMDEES
Aurora kinase B (Homo sapiens), sequence (Q96GD4 whole entry, looked up): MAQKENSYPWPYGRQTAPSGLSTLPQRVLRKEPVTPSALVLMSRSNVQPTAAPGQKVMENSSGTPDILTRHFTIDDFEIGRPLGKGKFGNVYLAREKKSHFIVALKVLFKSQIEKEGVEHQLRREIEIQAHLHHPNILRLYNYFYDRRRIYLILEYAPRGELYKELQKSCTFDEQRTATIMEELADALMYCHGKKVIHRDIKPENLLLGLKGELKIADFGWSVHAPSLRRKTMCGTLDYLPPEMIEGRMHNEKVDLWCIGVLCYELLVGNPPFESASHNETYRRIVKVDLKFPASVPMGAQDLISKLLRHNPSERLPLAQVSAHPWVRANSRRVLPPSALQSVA
RAC-beta serine/threonine-protein kinase (Homo sapiens), sequence (P31751 whole entry): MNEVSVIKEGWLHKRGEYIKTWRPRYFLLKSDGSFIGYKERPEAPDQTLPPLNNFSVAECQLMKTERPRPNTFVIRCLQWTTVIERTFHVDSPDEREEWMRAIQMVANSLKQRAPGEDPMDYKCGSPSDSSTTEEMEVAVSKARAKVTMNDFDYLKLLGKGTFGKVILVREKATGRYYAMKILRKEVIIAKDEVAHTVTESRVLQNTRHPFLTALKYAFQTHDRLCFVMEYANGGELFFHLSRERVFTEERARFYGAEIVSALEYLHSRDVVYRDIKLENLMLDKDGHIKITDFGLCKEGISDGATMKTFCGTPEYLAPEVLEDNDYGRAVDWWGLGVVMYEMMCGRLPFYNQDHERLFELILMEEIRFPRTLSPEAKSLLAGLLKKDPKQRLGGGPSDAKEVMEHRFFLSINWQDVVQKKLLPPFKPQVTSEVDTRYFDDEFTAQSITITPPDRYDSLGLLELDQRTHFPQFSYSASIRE
Dual specificity protein kinase CLK1 (Homo sapiens), sequence (P49759 whole entry, looked up): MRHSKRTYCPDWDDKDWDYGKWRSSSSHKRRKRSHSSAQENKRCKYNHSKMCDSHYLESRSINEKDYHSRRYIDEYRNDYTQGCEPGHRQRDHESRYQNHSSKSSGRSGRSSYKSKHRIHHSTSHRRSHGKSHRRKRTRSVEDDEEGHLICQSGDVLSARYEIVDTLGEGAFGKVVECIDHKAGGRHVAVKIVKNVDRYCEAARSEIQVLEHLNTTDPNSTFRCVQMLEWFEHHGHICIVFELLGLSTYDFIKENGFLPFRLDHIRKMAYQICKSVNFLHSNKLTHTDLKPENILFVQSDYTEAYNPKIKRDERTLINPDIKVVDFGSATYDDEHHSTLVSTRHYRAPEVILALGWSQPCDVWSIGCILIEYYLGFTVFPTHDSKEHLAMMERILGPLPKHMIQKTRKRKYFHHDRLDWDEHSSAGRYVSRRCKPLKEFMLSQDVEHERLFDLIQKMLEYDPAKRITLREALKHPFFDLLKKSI
Mitogen-activated protein kinase 11 (Homo sapiens), sequence (Q15759 whole entry): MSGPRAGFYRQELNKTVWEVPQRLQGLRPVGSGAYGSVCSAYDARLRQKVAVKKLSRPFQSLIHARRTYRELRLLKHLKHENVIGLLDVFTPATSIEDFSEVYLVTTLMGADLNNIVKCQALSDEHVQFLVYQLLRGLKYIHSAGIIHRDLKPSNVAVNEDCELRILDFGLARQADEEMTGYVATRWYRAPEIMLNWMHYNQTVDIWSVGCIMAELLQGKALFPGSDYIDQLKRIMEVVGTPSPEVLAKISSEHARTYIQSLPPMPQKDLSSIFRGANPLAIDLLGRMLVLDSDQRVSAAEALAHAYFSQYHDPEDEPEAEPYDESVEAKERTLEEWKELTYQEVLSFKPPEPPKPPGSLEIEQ

On to `COc1ccccc1N1CCN(c2ncnc3[nH]nc(Br)c23)CC1`, for which the inhibition in assay [1] stood at 8%; in [2], 12%; in assay [3], 5%; in assay [4], 7%; in [5], 12%; in [6], 29%. Besides, the inhibition in [7] is 11%; in [8], 63%; in assay [9], 13%; in assay [10] it was 9%; in assay [11] it was 74%; in assay [12] it was 85%. Further, the inhibition in [13] is 23%; in assay [14], 60%; in assay [15], 0%; in [16], -3%; in assay [17], 4%; in [18], 23%. Moreover, the inhibition was -1% in [19], 21% in [20], -5% in assay [21] and 20% in [22].

For `Cc1n[nH]c2ccc(-c3cncc(OC[C@@H](N)Cc4c[nH]c5ccccc45)c3)cc12`, the inhibition entry in assay [23] is “Active”. Also, the outcome in assay [24] was Active. Further, the inhibition in [13] came out at 42%.

For the compound `CCCc1cc(-c2cncc(OC[C@@H](N)Cc3c[nH]c4ccccc34)c2)cc2c(C)n[nH]c12`, the inhibition result in assay [23] is “inactive”. Besides, in assay [24], the result was inactive.

Take `O=C(NCCCNc1nc(Nc2cccc(NC(=O)N3CCCC3)c2)ncc1I)c1cccs1`: the inhibition in [1] was found to be 7%; in assay [2] it was 37%; in assay [3], 26%; in assay [4] it was 18%; in [5], 9%; in assay [6], 75%. Further, the inhibition came to 23% in assay [7]; 42% in assay [8]; 53% in assay [9]; 21% in [10]; 30% in assay [11]; 70% in assay [12]. In addition, the inhibition in [14] was found to be 95%; in assay [15] it was 97%; in assay [16], 105%; in assay [17], 6%; in [18] it was 95%; in [19] it was 1%. The values for the inhibition in assay [20], in [21] and in assay [22] were 61%, 24% and 103%, respectively.
